Screening data (PubChem BioAssay)
Hits are enriched below; roughly 2.6% of the tested compounds scored in any of these assays.
SENP7 inh = blocks the human protease SENP7; Q9BQF6; recombinant SENP7, Z-RLRGG-aminoluciferin luminescence, 40 min; inhibition, % at 5 µM; 330,000 compounds, 1.5% hits; AID 434973;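 active means inhibition above about 50% at the single test dose, limit read from the data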;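 further: plate controls were DMSO with enzyme for no effect and no enzyme buffer wells for full effect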
Platelet DG rel = platelet dense granule release activity | AID 1663 | inhibition, %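 (compounds screened at 7.5 µM in platelet-rich plasma)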 | human platelet-rich plasma, SFLLRN dense granule ATP release, luminescence | 300,000 compounds, 0.22% hits;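 active means mean replicate score, as percent of positive control, at or above 50; inconclusive means mean below 50 but at least one replicate at or above 50; inactive means mean and every replicate below 50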
SENP6 inh = inhibitors of human SENP6 protease; Q9GZR1; Recombinant SENP6 catalytic domain, aminoluciferin luminescence; inhibition, % at 10 µM; 330,000 compounds, 1.8% hits; AID 2599;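 active means inhibition above about 50% at the single tested dose, limit read from the data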;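 further: plate controls were DMSO wells with enzyme for no effect and DMSO wells lacking enzyme for full effect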
Target sequence (Q9GZR1 628-1112 limits assumed): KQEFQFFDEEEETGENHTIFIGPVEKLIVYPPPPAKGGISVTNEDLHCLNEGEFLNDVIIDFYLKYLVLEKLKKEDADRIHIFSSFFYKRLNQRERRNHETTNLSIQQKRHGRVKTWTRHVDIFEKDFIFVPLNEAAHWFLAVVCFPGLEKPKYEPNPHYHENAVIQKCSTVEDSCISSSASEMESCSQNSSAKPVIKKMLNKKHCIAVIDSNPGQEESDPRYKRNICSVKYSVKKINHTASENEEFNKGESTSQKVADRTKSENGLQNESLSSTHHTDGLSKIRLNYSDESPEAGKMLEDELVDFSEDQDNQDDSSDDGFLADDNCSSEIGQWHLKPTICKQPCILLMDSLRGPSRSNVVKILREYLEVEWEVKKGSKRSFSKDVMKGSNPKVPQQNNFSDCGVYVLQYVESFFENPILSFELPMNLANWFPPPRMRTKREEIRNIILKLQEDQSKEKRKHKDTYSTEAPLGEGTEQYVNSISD
SENP8 block-1 = SENP8 (human) protease inhibition; 360,000 compounds, 0.64% hits; recombinant SENP8, Nedd8 substrate fluorescence; inhibition, % at 20 µM; Q96LD8; in the data active means inhibition mostly above about 40%, no sharp cut-off; inactive means mostly below about 27%
SENP1 inh = inhibitors of human SENP1 SUMO protease catalytic domain; Q9P0U3; recombinant SENP1 catalytic domain, CyPet-SUMO1-YPet FRET cleavage; inhibition, % at 10 µM; 360,000 compounds, 0.21% hits; AID 624204;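 active means inhibition at least 30% at 10 µM, raw YFP signal under a set limit, fluorescence ratio 0.5 to 1.5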;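 further: 0% = enzyme with DMSO and 100% = no enzyme wells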
Target sequence (Q9P0U3 419-644 limits assumed): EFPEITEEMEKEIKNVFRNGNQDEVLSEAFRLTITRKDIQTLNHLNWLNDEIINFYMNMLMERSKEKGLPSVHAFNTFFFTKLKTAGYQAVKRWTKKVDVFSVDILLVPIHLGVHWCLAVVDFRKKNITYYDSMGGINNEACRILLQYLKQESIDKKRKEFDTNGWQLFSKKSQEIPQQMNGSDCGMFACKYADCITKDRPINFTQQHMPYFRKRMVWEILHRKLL
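Material – human SENP1 catalytic domain · Input – SENP1 enzyme, 20 pM final · Compound dosing – single concentration of 10 µM compound, 0.5% DMSO final · Timing – enzyme reaction for 50 min at room temperature, dark · Measured by – FRET fluorescence in CFP and YFP emission channels · Control set – no-enzyme wells low, DMSO-plus-enzyme wells high control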
SENP8 block-2 = SENP8 protease inhibition; 330,000 compounds, 1.2% hits; purified SENP8, Z-RLRGG-aminoluciferin cleavage, luminescence; Q96LD8; inhibition, % at 10 µM; in the data active means inhibition above about 50%
SENP8 conf = confirmation of human SENP8 protease inhibitors | shares compounds with SENP7 inh | Recombinant SENP8, Z-RLRGG-aminoluciferin luminescence, 60 min | inhibition, % at 12.5 µM | 6,200 compounds, 40% hits;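 active means mean inhibition across replicates above about 50%, limit read from the data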
SENP6 confirm = human SENP6 inhibition, confirmed; inhibition, % at 12.5 µM; recombinant SENP6, Z-RLRGG-aminoluciferin luminescence; shares compounds with SENP7 inh; AID 488915; 6,200 compounds, 58% hits
SENP7 conf = confirmation of human SENP7 protease inhibitors | shares compounds with SENP7 inh | recombinant SENP7, Z-RLRGG-aminoluciferin luminescence, 40 min | inhibition, % at 12.5 µM | 6,200 compounds, 69% hits | AID 488917
Casp3 select = selectivity test for SENP inhibitors: human caspase-3 inhibition | purified caspase-3, Z-DEVD-aminoluciferin luminescence, 60 min | inhibition, % at 12.5 µM | AID 488918 | 6,200 compounds, 60% hits | shares compounds with SENP7 inh;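 active means mean inhibition above about 50%, limit read from the data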;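 further: plate controls were enzyme with DMSO for no effect and wells without caspase-3 for full effect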
SENP luc ctr = counter-screen for SENP inhibitors: luminescence interference; 6,200 compounds, 39% hits; shares compounds with SENP7 inh; Pre-incubated SENP8/Z-RLRGG-aminoluciferin, luciferase luminescence interference; AID 488919; inhibition, % at 12.5 µM;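 active means mean inhibition above about 50% when retested at one dose, limit read from the data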;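 further: plate controls were DMSO wells with completed reaction for no effect and substrate without enzyme for full effect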
The depositor's hits bear a star; ? = inconclusive; · = no result given.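 How the source made its calls, unless noted: active means mean inhibition above about 50% in the one-dose retest (limit read from the data); inactive means the rest.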

SMILES	SENP7 inh	Platelet DG rel	SENP6 inh	SENP8 block-1	SENP1 inh	SENP8 block-2	SENP8 conf	SENP6 confirm	SENP7 conf	Casp3 select	SENP luc ctr
N/C(=N\OCC(=O)Nc1ccccc1)c1nonc1N	2.0	5.7	4.6	4.7	1.9	-6.6	·	·	·	·	·
COc1ccc2cc3cc(C(=O)N4CCCC(C)C4)oc3nc2c1 (stereo not drawn)	83.0*	5.3	79.6*	-393.4	1.3	59.4*	22.3	16.5	19.5	27.8	2.5
O=C(CSc1nc2ccccc2[nH]1)Nc1ccccc1F	-1.8	14.7	4.8	3.7	0.6	1.7	·	·	·	·	·
Cc1ccc(/C=C/C2=NN(C)C(=O)CC2)cc1	85.6*	21.3	2.8	18.6	0.7	76.1*	75.3*	81.1*	97.6*	92.6*	61.6*
Cc1ccc(C(=O)NCCNc2ncc(C(F)(F)F)cc2Cl)cc1[N+](=O)[O-]	4.2	0.4	-16.3	16.8	-0.8	7.6	·	·	·	·	·
Cc1cc(C)c(C#N)c(SCC(=O)c2ccccc2)n1	11.4	1.4	-9.0	17.3	-16.9	-0.9	·	·	·	·	·
O=C(Nc1nc(=O)c2ccccc2s1)c1ccccc1	41.4	0.7	59.7*	18.7	-0.5	42.9	19.9	52.9*	17.4	26.6	11.2
CSc1nsc(SC)c1-c1ccc(Cl)cc1	·	·	·	24.4	1.8	·	·	·	·	·	·
COc1ccc(-c2ccc(NC(=O)c3ccco3)cc2)nn1	93.8*	39.6	90.6*	-37.8	-1.8	90.3*	89.9*	89.6*	98.8*	96.2*	68.0*
CCCCCCCCN1C(=O)[C@H](CC(=O)NCCCOC)C[C@@]2(C(=O)OCC)CCCC=C12	·	·	·	24.0	4.2	·	·	·	·	·	·
CC(OC(=O)c1ccc([N+](=O)[O-])s1)C(=O)Nc1ncc(Cl)cc1Cl (stereo not drawn)	24.6	-35.5	60.0*	19.3	1.0	61.6*	14.0	22.6	4.6	-5.7	-5.3
COc1cc(C2SCC(=O)N2c2c(C)n(C)n(-c3ccccc3)c2=O)ccc1O (stereo not drawn)	3.2	2.1	-16.4	24.0	-0.8	-6.8	·	·	·	·	·
Clc1ccc(OCc2cc(-c3ccccc3)no2)c(Cl)c1	3.0	-4.4	83.8*	5.2	1.2	81.5*	9.6	17.8	17.7	48.8	0.8
CCOC(=O)C1=C(C)c2ccccc2N(C(=O)OC)C1(C)C(=O)OCC (stereo not drawn)	8.8	·	·	-13.3	-0.2	·	·	·	·	·	·
Cc1ccc2c(CC(=O)N3CCc4ccccc43)coc2c1	81.9*	·	81.3*	-0.5	-3.5	66.1*	21.2	30.5	59.5*	69.5*	9.2
Cc1ccc(NC(=O)CS(=O)CC(=O)N(CC(=O)NC(C)(C)C)c2cccc(C)c2C)cc1 (stereo not drawn)	-3.6	-0.1	-3.8	4.4	3.4	-7.8	·	·	·	·	·
CC(=O)Nc1ccc(-c2nc3ccc(NC(C)=O)cc3o2)cc1	-4.8	13.8	12.9	-303.4	-2.2	0.6	·	·	·	·	·
CC1(C)CCC(=O)N2CC[C@H]3C[C@H](OC(=O)Nc4ccccc4)C[C@@H]1[C@H]32	72.9*	6.1	68.6*	14.9	3.7	55.6*	49.0	52.4*	86.9*	76.8*	69.3*
CCCCNC(=S)N/N=C/c1sccc1C	7.5	-1.8	1.3	-1.3	-1.1	-1.0	·	·	·	·	·
O=C(Oc1ccc(/C=N/O)cc1)c1ccccc1	80.0*	-1.5	78.2*	3.4	3.0	45.4	66.2*	64.8*	89.4*	71.9*	79.3*
C/C(=N/NC(=O)c1ccccn1)c1ccco1	1.9	40.4	66.6*	3.4	2.5	62.5*	76.3*	67.0*	90.1*	92.2*	70.6*
COc1ccc2nc(NC(=O)c3ccco3)sc2c1	93.1*	·	87.8*	-204.0	1.1	86.9*	93.0*	93.4*	100.6*	93.7*	79.4*
CC(=O)OCC(OC(C)=O)C(OC(C)=O)C(OC(C)=O)C(=O)Nc1cccc(C)c1 (stereo not drawn)	5.2	-35.8	-21.0	23.4	1.2	-3.4	·	·	·	·	·
Nc1nc2c(ncn2[C@@H]2O[C@H](CNS(=O)(=O)N3CCCC3)[C@@H](O)[C@H]2O)c(=O)[nH]1	·	·	·	5.3	-2.4	·	·	·	·	·	·
CCCCOc1ncnc2c1[nH]c1ccc(OC)cc12	76.9*	4.2	33.5	·	·	15.7	27.2	28.9	47.5	46.3	5.1
SMILES	SENP7 inh	Platelet DG rel	SENP6 inh	SENP8 block-1	SENP1 inh	SENP8 block-2	SENP8 conf	SENP6 confirm	SENP7 conf	Casp3 select	SENP luc ctr
CCOC(=O)C[C@@H]1OC[C@H](C)N1S(=O)(=O)c1ccc(C)cc1	·	·	·	7.4	3.7	·	·	·	·	·	·
O=C1NC(c2ccc(Cl)cc2)Nc2ccccc21 (stereo not drawn)	6.3	1.6	-6.4	-186.5	-0.8	-3.1	·	·	·	·	·
Nc1c(SCCC(=O)O)ccc2c1C(=O)c1ccccc1C2=O	44.7	1.6	89.2*	31.1	24.6	84.2*	92.6*	92.9*	98.1*	93.5*	91.5*
CC(C)(c1ccccc1)c1ccc(OCc2ccc(C(=O)O)o2)cc1	12.5	·	72.6*	17.7	4.7	60.5*	5.5	72.7*	73.2*	5.8	78.4*
CCS(=O)(=O)C1=NSC2=NC(=O)/C(=C\c3ccc(OC(=O)c4ccco4)c(OC)c3)C(=N)N21	3.4	-11.8	-6.1	-7.6	-67.4	13.4	·	·	·	·	·
CCCN1CCN(CCCNC(=S)Nc2ccc3nc(N4CCN(CC)CC4)cc(C)c3c2)CC1	-9.0	-12.3	88.6*	-327.3	-8.7	-6.2	-7.4	-7.3	-0.1	-0.2	-10.3
O=S(=O)(/N=C(/Nc1nc2ccccc2s1)c1ccccc1)c1ccc(F)cc1	9.4	·	18.9	-4.6	1.7	1.1	·	·	·	·	·
O=C(Nc1ccc(N2CCCC2)c(Cl)c1)c1cccs1	48.5	7.4	26.4	-7.1	-1.3	58.2*	79.3*	74.5*	92.1*	70.1*	62.2*
CC(C)[C@@H](C(=O)NC1CCN(Cc2ccccc2)CC1)N1C(=O)N2CCc3c([nH]c4ccccc34)[C@@]2(C)C1=O	0.9	-2.1	-1.6	19.9	-2.5	-0.5	·	·	·	·	·
CC(=O)NCc1ccc(-c2nc3ccccc3s2)cc1	71.8*	25.9	79.7*	-100.2	-8.7	64.0*	0.9	58.7*	87.1*	77.0*	29.7
COC(=O)[C@]12CCCCC=C1N(CCC1=CCCCC1)C(=O)[C@H](CC(=O)N1CCN(C(=O)c3ccco3)CC1)C2	·	·	·	13.4	-0.2	·	·	·	·	·	·
CC1=NN(C(N)=S)C(=O)C1N=Nc1c(Br)cc(Br)cc1Br (stereo not drawn)	0.4	9.0	85.1*	17.7	3.5	73.8*	1.0	82.2*	89.7*	51.1*	58.1*
Cc1cccc(NCc2nc3ccccc3n2C)c1	55.8*	0.5	50.3*	15.3	1.0	28.5	41.6	42.2	79.2*	70.6*	56.0*
